Experimental data: ChEMBL document CHEMBL1140939, “A series of 2,4-disubstituted quinolines as a new class of allosteric enhancers of the adenosine A3 receptor” (J Med Chem, 2009)

Legend:
[1] = target: T1, Adenosine receptor A3 (Homo sapiens) (UniProt P0DMS8); experiment: Displacement of [125I]AB-MECA from human adenosine A3 receptor expressed in CHO cells at 10 uM; format: cell-based
T1 sequence (whole entry): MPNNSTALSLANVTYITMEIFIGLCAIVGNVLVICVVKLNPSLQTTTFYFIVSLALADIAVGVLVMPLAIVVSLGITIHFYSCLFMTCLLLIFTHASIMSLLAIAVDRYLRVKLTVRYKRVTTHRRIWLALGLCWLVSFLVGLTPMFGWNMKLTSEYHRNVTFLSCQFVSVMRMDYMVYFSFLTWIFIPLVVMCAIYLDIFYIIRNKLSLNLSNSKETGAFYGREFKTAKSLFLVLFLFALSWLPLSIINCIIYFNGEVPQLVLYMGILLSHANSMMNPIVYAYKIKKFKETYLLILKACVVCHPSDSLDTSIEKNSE
How it was run: (§1)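 Equilibrium binding on CHO membranes with human A1 (20 µg protein, 60 min) or A3 (10 µg, 120 min) at 25 °C. Buffer 50 mM Tris-HCl pH 8.0, 10 mM MgCl2, 1 mM EDTA, 0.01% CHAPS. Test ligand 10 µM with ~0.1 nM 125I-AB-MECA. Nonspecific binding with 10 µM DPCPX (A1) or 100 µM R-PIA (A3). Filtration, then γ-counting.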

[2] = target: T1, Adenosine receptor A3 (Homo sapiens); experiment: Binding affinity to human adenosine A3 receptor expressed in CHO cells assessed as enhancement of C1IB-MECA-induced displacement of [125I]AB-MECA from receptor at 10 uM after 120 mins relative to control
[3] = target: T2, Adenosine receptor A1 (Homo sapiens) (UniProt P30542); experiment: Binding affinity to human adenosine A1 receptor expressed in CHO cells assessed as enhancement of DPCPX-induced displacement of [125I]AB-MECA from receptor at 10 uM after 90 mins relative to control; format: cell-based
T2 sequence (whole entry): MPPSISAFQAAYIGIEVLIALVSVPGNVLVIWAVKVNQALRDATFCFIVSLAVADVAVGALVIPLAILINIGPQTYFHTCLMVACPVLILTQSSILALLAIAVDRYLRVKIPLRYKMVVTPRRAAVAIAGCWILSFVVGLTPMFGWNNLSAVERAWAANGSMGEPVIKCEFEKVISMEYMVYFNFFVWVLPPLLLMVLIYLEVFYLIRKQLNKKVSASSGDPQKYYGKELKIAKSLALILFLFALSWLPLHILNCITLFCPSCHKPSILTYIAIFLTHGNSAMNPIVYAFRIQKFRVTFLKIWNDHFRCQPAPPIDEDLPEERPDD
How it was run: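 CHO membranes expressing human A1 (20 µg) or A3 (10 µg) preincubated with ~0.1 nM 125I-AB-MECA at 25 °C, 60 min (A1) or 120 min (A3), in 50 mM Tris-HCl pH 8.0, 10 mM MgCl2, 1 mM EDTA, 0.01% CHAPS. Dissociation started with 10 µM DPCPX (A1) or 10 µM Cl-IB-MECA (A3), with or without modulator. Bound ligand read at 90 min (A1) or 120 min (A3); control = 100%. Two assays in duplicate.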

[4] = target: Adenosine receptor A2a (Homo sapiens) (UniProt P29274); experiment: Displacement of [3H]ZM241385 from human adenosine A2A receptor expressed in HEK293 cells at 10 uM; format: cell-based
Sequence of Adenosine receptor A2a (Homo sapiens) (P29274 whole entry): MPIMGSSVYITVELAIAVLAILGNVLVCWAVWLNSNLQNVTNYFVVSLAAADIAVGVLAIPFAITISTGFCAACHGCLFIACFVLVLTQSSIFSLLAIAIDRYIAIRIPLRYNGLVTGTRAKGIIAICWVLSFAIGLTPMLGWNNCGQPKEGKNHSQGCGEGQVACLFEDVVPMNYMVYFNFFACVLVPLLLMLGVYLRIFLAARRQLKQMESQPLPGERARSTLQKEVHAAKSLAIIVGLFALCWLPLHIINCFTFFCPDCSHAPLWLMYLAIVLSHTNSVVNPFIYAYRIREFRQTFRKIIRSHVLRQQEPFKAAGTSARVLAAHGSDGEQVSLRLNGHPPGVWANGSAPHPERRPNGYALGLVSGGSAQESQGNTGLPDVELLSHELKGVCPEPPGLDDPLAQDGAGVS
How it was run: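 HEK293 membranes with human A2A (30 µg protein) incubated 120 min at 25 °C in 50 mM Tris-HCl pH 7.4 with ~1.7 nM [3H]ZM241385 and 10 µM test ligand. Nonspecific binding defined by 100 µM CGS 21680. Filtration, then liquid scintillation counting.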

[5] = target: T2, Adenosine receptor A1 (Homo sapiens); experiment: Displacement of [125I]AB-MECA from human adenosine A1 receptor expressed in CHO cells at 10 uM; format: cell-based; how it was run: as §1
[6] = target: T3, Adenosine receptor A2b (Homo sapiens) (UniProt P29275); experiment: Displacement of [3H]MRS1754 from human adenosine A2B receptor expressed in CHO cells at 10 uM; format: cell-based
T3 sequence (whole entry): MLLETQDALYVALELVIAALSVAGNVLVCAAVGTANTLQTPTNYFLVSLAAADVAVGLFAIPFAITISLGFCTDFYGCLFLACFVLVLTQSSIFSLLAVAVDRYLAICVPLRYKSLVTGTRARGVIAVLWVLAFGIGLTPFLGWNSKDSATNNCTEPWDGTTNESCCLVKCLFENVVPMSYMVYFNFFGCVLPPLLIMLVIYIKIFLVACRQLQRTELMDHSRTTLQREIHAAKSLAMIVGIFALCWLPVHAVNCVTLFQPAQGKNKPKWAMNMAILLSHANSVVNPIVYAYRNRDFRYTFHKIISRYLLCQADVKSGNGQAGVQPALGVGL
How it was run: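 CHO membranes expressing human A2B (20 µg protein) with ~1.2 nM [3H]MRS1754 and 10 µM test ligand, 60 min at 25 °C, in 50 mM Tris-HCl pH 7.4 with 0.1% CHAPS. Nonspecific binding with 1 mM NECA. Filtration, then scintillation counting.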

[7] = target: T1, Adenosine receptor A3 (Homo sapiens); experiment: Intrinsic activity at human adenosine A3 receptor expressed in CHO cells assessed as increase in C1IB-MECA-stimulated inhibition of forskolin-induced cAMP release at 10 uM by TR-FRET assay; format: functional, cell-based
How it was run: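 Forskolin-stimulated cAMP in CHOhA3 cells (~5000/well). Cl-IB-MECA concentration range given with or without 10 µM modulator in stimulation buffer (PBS, 5 mM Hepes pH 7.4, 0.1% BSA, 50 µM rolipram, 50 µM cilostamide), 15 min at room temperature. Forskolin 1 µM added, 30 min at room temperature. TR-FRET cAMP read-out. 100% = cAMP with 10 µM Cl-IB-MECA, 0% = forskolin alone. Three assays in duplicate.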

| Compound | Activity [1] [%] | Activity [2] [%] | Activity [3] [%] | Activity [4] [%] | Activity [5] [%] | Activity [6] [%] | Emax [7] [%] |
| --- | --- | --- | --- | --- | --- | --- | --- |
| O=C(Nc1cc(Nc2ccc3c(c2)CCC3)nc2ccccc12)C1CCCCC1 | 10 | 217 | 118 | 19 | 20 | 42 | – |
| Clc1ccc(Nc2nc3ccccc3c3nc(C4CCCCC4)[nH]c23)cc1Cl | 3 | 229 | 120 | 16 | 39 | 41 | 286 |
| COc1ccc(Nc2cc(NC(=O)C3CCCC3)c3ccccc3n2)cc1 | 9 | 134 | 94 | 19 | 24 | 35 | – |
| Cc1ccc(Nc2cc(NC(=O)C3CCCC3)c3ccccc3n2)cc1 | 27 | 165 | 115 | 35 | 52 | 63 | – |
| O=C(Nc1cc(Nc2ccccc2)nc2ccccc12)C1CCCCC1 | 21 | 210 | 70 | 5 | 17 | 26 | – |
| O=C(Nc1cc(Nc2ccccc2)nc2ccccc12)C1CCC1 | 73 | 119 | 79 | 79 | 76 | 66 | – |
| O=C(Nc1cc(NC2CCCC2)nc2ccccc12)C1CCCC1 | 42 | 114 | 107 | 72 | 80 | 14 | – |
| O=C(Nc1cc(Nc2ccc(Cl)c(Cl)c2)nc2ccccc12)c1ccccc1 | 11 | 112 | 102 | -20 | 23 | 37 | – |
| O=C(Nc1cc(Nc2ccc3c(c2)CCC3)nc2ccccc12)C1CCCC1 | 36 | 147 | 90 | 14 | 47 | 62 | – |
| Cc1ccc(Nc2cc(NC(=O)C3CCCCC3)c3ccccc3n2)cc1 | -3 | 220 | 121 | -3 | 63 | 64 | – |
| O=C(Nc1cc(Nc2ccc(Cl)c(Cl)c2)nc2ccccc12)C1CCCC1 | 26 | 169 | 125 | -74 | 17 | -50 | – |
| O=C(Nc1cc(NCc2ccccc2)nc2ccccc12)C1CCCC1 | 34 | 107 | 77 | 49 | 34 | 28 | – |
| O=C(Nc1cc(Nc2ccc(Cl)c(Cl)c2)nc2ccccc12)C1CCCCC1 | 12 | 249 | 94 | -19 | 12 | 17 | 223 |
| O=C(Nc1cc(Nc2ccccc2)nc2ccccc12)C1CCCC1 | 33 | 145 | 104 | 34 | 49 | 61 | – |
| O=C(Nc1cc(Nc2ccc(Cl)c(Cl)c2)nc2ccccc12)c1ccco1 | 15 | 96 | 69 | 10 | 11 | 13 | – |
| O=C(Nc1cc(Nc2ccc3cn[nH]c3c2)nc2ccccc12)C1CCCC1 | 52 | 102 | 72 | 56 | 61 | 90 | – |
| O=C(Nc1cc(Nc2ccccc2)nc2ccccc12)c1ccco1 | 92 | 100 | 68 | 95 | 73 | 60 | – |
| O=C(Nc1cc(Nc2ccccc2)nc2ccccc12)c1ccccc1 | 46 | 100 | 77 | 75 | 64 | 76 | – |
| O=C(Nc1cc(Nc2ccc(Cl)c(Cl)c2)nc2ccccc12)C1CCC1 | 41 | 149 | 72 | 38 | 22 | 51 | – |
